We go through seven compounds from paper PMC5819740 (ACS chemical biology, 2017).

SMILES strings stand for the structures. Where two headings read alike, the source gives them in different places.

Data set [1] concerns the target T1, EcDHFR (Escherichia coli, UniProt P0ABQ4). The data set is described as follows: biochemical. Format: biochemical. The settings on record: for Inhibition of EcDHFR activity in single-concentration initial screen: 1mM inhibitor (Fig 2A legend).
Data set [2] deals with T1, EcDHFR. It is filed as binding. The settings on record: thermal shift at single concentration of 0.5 mM small molecule, 5μM EcDHFR.
The target of data set [3] is T1, EcDHFR. Format: biochemical. The conditions noted are these: lower substrate, global non-linear fits.
For data set [4], the target named is T1, EcDHFR. The settings on record: cited from earlier work.
For the next data set, the target named is EcDHFR P21L/L28R mutant. The data set can be described thus: DHFR inhibition assay on drug-resistant double mutant. Format: biochemical, Escherichia coli. The conditions noted are these: P21L/L28R mutant vs wild-type. In outline: (§1)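 Purified recombinant E. coli DHFR (wild-type, or L28R, A26T/L28R, P21L/L28R mutants) in 100mM HEPES pH 7.3 at ~22 °C with 60 μM NADPH, 50 μM H2F and varied test compound; wild-type enzyme at 16.7nM. Reactions were enzyme-started, and NADPH consumption was followed at 340 nm for 100 s (initial rates, <5% product), corrected for non-enzymatic NADPH loss. Run in duplicate; IC50 fitted to y = 100%/[1+(I/IC50)].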

For another data set, the target named is EcDHFR L28R mutant. The data set is described as follows: DHFR inhibition assay on drug-resistant single mutant. It is filed as biochemical, Escherichia coli. The conditions noted are these: L28R mutant vs wild-type. In outline:
as §1

For a further data set, the target named is EcDHFR A26T/L28R mutant. The data set can be described thus: DHFR inhibition assay on drug-resistant double mutant. The conditions noted are these: A26T/L28R mutant vs wild-type. It is filed as biochemical, Escherichia coli. In short, it runs like this:
as §1

A short description of data set [5]: Insolubility limit in growth assay medium. The settings on record: 30 °C, aqueous buffer, kinetic from dmso stock.
For another data set, the system named is E. coli cultures. The data set can be described thus: Rescue of growth by metabolic complement folAmix. The conditions noted are these: M9-media supplemented with folAmix; different resveratrol concentrations. Format: cell-based.
The test system of another data set is Escherichia coli. The settings on record: read-out: estimated IC50 (antibacterial activity); cited from earlier work.
Data set [6] concerns E. coli strain with chromosomal folA replaced by mutant L28R. The settings on record: cited from earlier work.
Setting [7] is: 60μM NADPH, 50μM H2F, 100mM HEPES pH 7.3, 16.7nM EcDHFR, ± S.E.
Setting [8] is: substrate H2F, saturating NADPH.

T1 sequence (P0ABQ4 whole entry): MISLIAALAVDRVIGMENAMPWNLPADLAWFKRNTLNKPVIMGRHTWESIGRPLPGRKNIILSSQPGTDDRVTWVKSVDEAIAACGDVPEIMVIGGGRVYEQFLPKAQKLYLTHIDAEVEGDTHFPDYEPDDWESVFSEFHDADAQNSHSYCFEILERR

As usually defined, the IC50 is the concentration that inhibits the measured activity by half. In turn, `O=S(=O)(O)c1cc(N=C=S)ccc1C=Cc1ccc(N=C=S)cc1S(=O)(=O)O` [DIDS] returned an IC50 on EcDHFR [1] (setting [7]) of 51 ± 1.7 µM. Besides, the “Inhibition of EcDHFR activity in single-concentration initial screen” value (“Inhibition of EcDHFR activity” for short) on EcDHFR [1] is listed as “showed inhibition”.

The term ΔTm denotes the shift of the melting midpoint relative to a reference. Turning to `O=[N+]([O-])c1ccc(/C=C/c2ccc([N+](=O)[O-])cc2S(=O)(=O)O)c(S(=O)(=O)O)c1` [DNDS, dinitro disulfonic acid], the ΔTm on EcDHFR [2] came out at 1.9 °C. At EcDHFR [1] (setting [7]), this compound displayed an IC50 of 45.3 ± 10.1 µM. Moreover, the “Inhibition of EcDHFR activity” value on EcDHFR [1] is on record as “showed inhibition”.

On to `Nc1ccc(C=Cc2ccc(N)cc2S(=O)(=O)O)c(S(=O)(=O)O)c1` [flavonic acid], for which the concentration for half-maximal inhibition (IC50) against EcDHFR [1] (setting [7]) stood at 36.7 ± 3.1 µM. For the same compound, on EcDHFR [1], the “Inhibition of EcDHFR activity” value is given as “showed inhibition”. Besides, on EcDHFR [3] (setting [8]), the αKi is 76.25 ± 6.82 µM.

A word on the Ki: it is the equilibrium dissociation constant of an inhibitor or competing ligand from its target. Take `COc1ccc(CC(=O)c2ccc(O)cc2O)cc1` [ononetin]: at EcDHFR [4], the “Binding to EcDHFR by DSF” value was “showed binding to EcDHFR”. In addition, the “IC50 curve compared with wild-type enzyme” value against EcDHFR P21L/L28R mutant, against EcDHFR L28R mutant and against EcDHFR A26T/L28R mutant was “superimposable” each time. Moreover, at EcDHFR [1], the IC50 came out at 83.4 ± 1.1 µM. The compound further showed a Ki on EcDHFR [1] of 83.4 µM. Also, on EcDHFR [1], the “Inhibition of EcDHFR activity” value is “inhibits the enzyme”. For the same compound, the “Inhibition Mechanism” value on EcDHFR [3] (NADPH titrated at saturating H2F) was “uncompetitive inhibition”. Also, the αKi on EcDHFR [3] (setting [8]) was found to be 111.2 ± 12.37 µM; at EcDHFR [3] (substrate NADPH, saturating H2F) it was 113.2 ± 13.1 µM.

One may read the solubility as how much of the substance goes into solution per volume. A higher solubility goes with much dissolved substance. As for `Oc1cc(O)cc(/C=C/c2ccc(O)cc2O)c1` [oxyresveratrol], the solubility in data set [5] is not above 250 µM.

In the case of `Oc1ccc(/C=C/c2cc(O)cc(O)c2)cc1` [resveratrol], the solubility in [5] was not above 250 µM. The “IC50 curve compared with wild-type enzyme” value against EcDHFR P21L/L28R mutant, at EcDHFR L28R mutant and against EcDHFR A26T/L28R mutant was “superimposable” each time. Also, in the data set on E. coli cultures, the “Effect of folAmix on growth of inhibited cells” value is “fully restores growth”. The 50% inhibitory concentration (IC50) on EcDHFR [1] was 95.7 ± 3 µM; in the data set with Escherichia coli, 250 µM. In addition, the Ki at EcDHFR [1] was 95.7 µM. For the same compound, at EcDHFR [1], the “Inhibition of EcDHFR activity” value is given as “showed inhibition”. This compound had a αKi on EcDHFR [3] (setting [8]) of 88.30 ± 6.02 µM.

Take `COc1cc(Cc2cnc(N)nc2N)cc(OC)c1OC` [trimethoprim]: the “Increase in resistance conferred by L28R variant” value in data set [6] is “approximately 50 fold”.
